Measurements taken from ChEMBL document CHEMBL1122543, “A substituent constant analysis of the interaction of substituted naphthalene monoimides with DNA” (J Med Chem, 1984).

Columns and labels:
Nucleic Acid [1] = experiment: Relative binding affinity for calf thymus DNA in MES 10 at 25 degrees C (Spectrophotometric data); assay type: nucleic-acid assay; details: Bos taurus
Procedure, shortened: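 Spectrophotometric titration of ~1 × 10^-3 M compound stock into calf thymus DNA in MES 10 buffer at 25 °C. Each point averages 100 absorbance readings. Absorbances converted to ν (mol bound per mol base pairs) and free ligand using free and bound extinction coefficients. K and site size n come from a nonlinear least-squares fit of the Scatchard plot to the site exclusion model, in base-pair molarity.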

Nucleic Acid [2] = experiment: Thermal melting point of calf thymus DNA complexed with monoimide in MES 00 buffer (Spectrophotometric data); assay type: functional; details: Bos taurus

SMILES | K (Nucleic Acid [1]) | Tm (Nucleic Acid [2])
CN(C)CCCN1C(=O)c2cccc3cccc(c23)C1=O | 0.0089 | 71.9 °C
CN(C)CCCN1C(=O)c2cccc3cc([N+](=O)[O-])cc(c23)C1=O | 0.0234 | 77.6 °C
CN(C)CCCN1C(=O)c2cccc3cc(N)cc(c23)C1=O | 0.0112 | 70.6 °C
CN(C)CCCN1C(=O)c2cccc3c(N)ccc(c23)C1=O | 0.0162 | 70.6 °C
CN(C)CCCN1C(=O)c2cccc3c([N+](=O)[O-])ccc(c23)C1=O | 0.0083 | 71.7 °C
